Screening data from PubChem BioAssay.
CHT allo act: allosteric activators of human choline transporter CHT | CHT-expressing cells, membrane potential dye, choline EC20; active compounds read high; LV-AA mutant CHT in HEK293 cells | B-score at 10 µM | 310,000 compounds, 0.49% hits | AID 488977 | Q9GZV3;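 active means initial fluorescence not abnormally high and integrated response B-score, plate-corrected, over 3 SD above library mean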
proCasp7 act: counter-screen: procaspase-7 (human) activation; 330,000 compounds, 0.093% hits; recombinant procaspase-7, Ac-DEVD-pNA absorbance 405 nm; D23A/D198A/D206A triple mutant, cannot self-cleave; scale: DMSO 0, 5 µM enzyme 100; P55210; activation, % at 8.5 µM; AID 463210;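 active means percent activation above the screen-wide mean plus 3 SD, cut at about 25% in these data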
Target sequence (P55210 whole entry D23A/D198A/D206A): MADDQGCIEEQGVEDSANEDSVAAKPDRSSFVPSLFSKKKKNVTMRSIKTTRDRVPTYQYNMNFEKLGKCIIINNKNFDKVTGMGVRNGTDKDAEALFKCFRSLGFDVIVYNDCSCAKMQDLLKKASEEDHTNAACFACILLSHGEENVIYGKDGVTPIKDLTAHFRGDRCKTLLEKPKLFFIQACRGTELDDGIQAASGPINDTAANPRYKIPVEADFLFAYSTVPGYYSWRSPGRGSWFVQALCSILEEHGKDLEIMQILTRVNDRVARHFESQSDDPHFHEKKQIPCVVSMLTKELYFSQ
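Material: Procaspase-7 triple mutant (PC-7 D3A) | Quantity: 2 µM procaspase-7 mutant as dispensed | Reagent: DEVD-pNA substrate | Times: 1 h preincubation, 2 h reaction | Technique: 405 nm absorbance of p-nitroaniline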
proCasp3 act: procaspase-3 (human) activation. AID 463141. 330,000 compounds, 0.11% hits. activation, % at 8.5 µM. recombinant procaspase-3 D3A, Ac-DEVD-pNA absorbance 405 nm;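 active means activation above the mean of all tested compounds plus 3 SD, cut at about 21% in these data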;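 further: 0% = DMSO alone and 100% = DMSO wells spiked with extra 5 µM PC-3 D3A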
Target sequence (P42574 whole entry D9A/D28A/D175A): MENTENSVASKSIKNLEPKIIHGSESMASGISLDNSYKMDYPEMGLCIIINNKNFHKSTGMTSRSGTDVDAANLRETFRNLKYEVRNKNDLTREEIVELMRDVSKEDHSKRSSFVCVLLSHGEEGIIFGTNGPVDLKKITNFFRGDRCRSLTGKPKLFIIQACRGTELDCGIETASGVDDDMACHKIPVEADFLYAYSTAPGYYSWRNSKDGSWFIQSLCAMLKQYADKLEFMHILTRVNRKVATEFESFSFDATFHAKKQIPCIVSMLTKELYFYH
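Assay system: Procaspase-3 D3A mutant, all three cleavage aspartates alanine. Buffer or medium: Zinc-free HEPES saline buffer with Triton X-100. Times: 1 h compound preincubation, 2 h substrate hydrolysis at 25 °C. Measured by: 405 nm absorbance of p-nitroaniline, reads at 0 and 120 min. Read-out basis: percent activation relative to control range. Replicates: singlicate.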
CHT inh: inhibitors of human choline transporter CHT; Q9GZV3; CHT-expressing cells, membrane potential dye, choline response; active compounds read low; AID 488975; B-score at 10 µM; 310,000 compounds, 0.86% hits;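 active means B-score over 3 SD under the library average, and starting fluorescence ratio not unusually high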;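 further: choline stimulus applied at its EC90 after an EC20 pre-addition; B-score computed on integrated fluorescence ratio after choline addition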
Active calls of the source: *; i = inactive; . = not tested or not shown. The list is not random: actives were taken first. Their share in the collection is about 1.3%.

SMILES	CHT allo act	proCasp7 act	proCasp3 act	CHT inh
COc1ccccc1C1=NOC(COc2ccc3c(C)cc(=O)oc3c2)C1 (stereo unspecified)	i	7	13	-8.5*
COC(=O)c1cc(C(=O)OCC(=O)NCc2ccc3c(c2)OCO3)cc([N+](=O)[O-])c1	i	8	-4	i
O=C(O)CC(CC(=O)NCC(O)c1ccccc1)c1ccccc1 (stereo unspecified)	i	-3	1	i
Cc1ccccc1C(OCC(O)CN1CCN(CCO)CC1)c1ccccc1 (stereo unspecified)	i	-4	2	i
CCc1ccc(O)c(CNCCNCc2cc(CC)ccc2O)c1	i	7	6	-6.8*
O=c1cc[nH]c2c1ccc1c(=O)cc[nH]c12	i	0	12	i
CCCCC1=CC2=C(c3ccco3)C(=O)C(C)(OC(=O)c3ccc(OC)cc3)C(=O)C2=CN1C1CCCC1 (stereo unspecified)	i	-10	-6	-7*
O=C1C(=O)N(Cc2ccncc2)C(c2ccccc2F)/C1=C(\O)c1ccc2c(c1)OCCO2 (stereo unspecified)	i	1	1	i
CCc1ccc(NC(=O)CCS(=O)(=O)c2ccc(Cl)cc2)cc1	i	18	-4	i
N#C/C(=C(/O)c1ccc2c(c1)OCO2)c1nc2cc(C(F)(F)F)ccc2s1	i	-1	6	-8.3*
COCCSc1nc2sc3c(c2c(=O)n1-c1ccccc1)CCN(C)C3	7.5*	8	-4	i
Cc1cccn2c(=O)nc(SCC(=O)NCc3ccc4c(c3)OCO4)nc12	i	-1	0	i
Nc1ccc(Cl)c(S(=O)(=O)Nc2cccc(Cl)c2)c1	i	-1	1	-8.9*
CCCC1(c2ccccc2)NC(=O)N(CC(=O)c2[nH]c(C)c(C(=O)OCC)c2C)C1=O (stereo unspecified)	i	-15	2	-9.8*
CCOc1ccccc1NC(=O)CSc1nc2cccnc2n1C	i	4	5	i
Cc1cc(/C=C2/SC(=O)N(CC(=O)N3CCOCC3)C2=O)c(C)n1-c1ccccc1F	i	4	5	i
COc1ccc(-c2csc(NC(=O)c3ccccc3Br)c2C(=O)O)cc1	i	-1	8	-6.2*
C[C@]12CCC(=O)C=C1C=C[C@@H]1[C@@H]2CC[C@@]2(C)[C@H]1CC[C@@]21CCC(=O)O1	i	.	.	i
Cc1ccc(C(=O)O)cc1N1C(=O)c2cccc3c([N+](=O)[O-])ccc(c23)C1=O	i	-3	0	-5*
CCCc1nnc2n1N=C(c1ccc(OC)c(OC)c1)CS2	i	8	9	-5*
Cc1ccc(NC(=O)CSc2nc3ccccc3nc2N2CCCC2)cc1	i	-2	40*	i
COc1ccc(-c2cn3cc(C)ccc3n2)cc1OC	i	-2	-8	i
O=C(Nc1ccccc1N1CCCC1)c1ccc([N+](=O)[O-])o1	i	-11	-14	i
O=[N+]([O-])c1ccc(N=Nc2ccc(O)cc2O)cc1	i	1	6	-9.9*
Cc1ccc(S(=O)(=O)Cc2cc(F)c([N+](=O)[O-])cc2[N+](=O)[O-])cc1	i	-14	-6	-6.4*
SMILES	CHT allo act	proCasp7 act	proCasp3 act	CHT inh
Cc1ccnc2nc(C(=O)OCC(=O)Nc3ccc([N+](=O)[O-])cc3Br)nn12	.	9	0	.
NS(=O)(=O)c1ccc(N/N=C/c2ccc(C(=O)O)cc2)c([N+](=O)[O-])c1	i	-14	4	i
COc1ccc(-c2cc3nc4c(c(N5CCC6(CC5)OCCO6)n3n2)CCC4)cc1	i	-5	-1	i
Cc1cc(C(=O)N/N=C/c2cc(N=Nc3ccccc3)ccc2O)n[nH]1	i	26*	18	i
CCOc1ccccc1C(=O)N1CCN(c2cccc(Cl)c2)CC1	12*	1	2	i
c1ccc(N2CCN(c3nc(-c4cccs4)nc4ccccc34)CC2)cc1	i	2	10	i
CCCN1CCC(=O)N([C@H](COc2ccccc2)Cc2ccccc2)CC1	i	-3	3	i
CCC(C)(C)C1CCc2c(sc(NC(=O)c3ccccc3C(=O)O)c2C#N)C1 (stereo unspecified)	i	-3	4	-7.7*
CCCN(CC(=O)Nc1ccccc1C)C(=O)COc1c(Cl)cccc1Cl	i	2	-2	i
COc1cc(C(CCN2CCCC(C)C2)c2c(OC)cc(OC)c3c2OC(=O)CC3c2ccc(N(C)C)cc2)cc(OC)c1OC (stereo unspecified)	i	-7	11	-5.1*
Cc1cc(-c2ccc(/C=N/n3cnnc3)o2)c(C)c([N+](=O)[O-])c1	11*	-8	6	i
COc1ccccc1C(c1nnnn1CC1CCCO1)N1CCC(C(N)=O)CC1 (stereo unspecified)	i	-3	4	i
CCOc1ccccc1OCCCC(=O)Nc1ccc(Cl)c(S(=O)(=O)N2CCOCC2)c1	.	-5	-8	.
CCOC(=O)CC1C(=O)NCCN1C(=O)c1cc2c(=O)n3ccccc3nc2s1 (stereo unspecified)	i	1	0	i
O=[N+]([O-])c1cc2cccnc2c2ncccc12	7*	-2	-3	i
CC1(OC(=O)c2cccs2)C(=O)C=C2C=C3CCCN3C=C2C1=O (stereo unspecified)	i	-8	-15	-5.3*
Cc1ccc(NC(=O)CSCc2cc(=O)n3ccsc3n2)cc1	i	-1	4	i
CCC(O)CNc1nc(SC)nc2sc3c(c12)CCN(C)C3 (stereo unspecified)	7.1*	0	-5	i
CN1CCN(S(=O)(=O)c2ccc(CNC(=O)c3ccccc3)s2)CC1	i	-4	-7	i
Cc1cc(C)c2c(n1)nn1c(NCCCN(C)C)cc(C)nc21	8.1*	1	-9	i
Nc1c(-c2ccccc2)c(CSc2nc3ccccc3[nH]2)nn1-c1cccc(Cl)c1	i	12	-1	i
Cc1ccc2c(c1)/C(=N/OS(=O)(=O)c1ccccc1)CCS2	i	6	1	i
O=C(NCc1ccco1)c1cc2nc(-c3ccc4c(c3)OCO4)cc(C(F)(F)F)n2n1	i	-1	-3	i
C[C@H](CO)N1C[C@H](C)[C@@H](CN(C)S(C)(=O)=O)Oc2ccc(NC(=O)CCN3CCOCC3)cc2C1=O	.	27*	-2	.
COc1nc2ccccc2nc1OC	i	4	-2	i
O=c1c(C(c2ccccc2)c2c(O)sc3ccccc3c2=O)c(O)sc2ccccc12	i	4	5	-5.2*
O=C(O)CCCN1C(=O)/C(=C\c2ccccc2OCc2ccccc2)SC1=S	i	-4	-6	-7.7*
